PMC10405225 (Cancer chemotherapy and pharmacology, 2022)

What was measured:
BCL-2 or MCL-1 = assay type: cell-based, Human
Summary of the method: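 T-ALL cells were lysed before and after test-compound exposure. Western blots of 10 µg lysate were probed for BCL-2 and MCL-1, with β-actin as loading control. Band intensities were measured by densitometry and normalized to β-actin. Each blot was done twice with distinct protein preparations.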

[1] = system: T-ALL cell lines other than SUP-T1; test: Cell cytotoxicity assay; assay type: cell-based; settings: Homo sapiens, SUP-T1, 48 h
Summary of the method: (§1)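 Human T-ALL lines grown in RPMI with 10% or 20% FBS at 37°C, 5% CO2. Plated 2×10^3–2×10^4 cells/well depending on doubling time, in quadruplicate. Test compound added from DMSO (≥1:1000 into medium) at varying concentrations; DMSO vehicle control. Exposure 48 h, then CCK-8 for 4 h at 37°C and A450 read. % survival derived; ≥3 independent experiments, mean ± SE.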

[2] = intratumoral, T-ALL xenograft in immunodeficient mice ref 8; cited from earlier work
PEER T-ALL cells = test: Cell cytotoxicity assay; assay type: cell-based; settings: Homo sapiens, 48 h
Summary of the method: as §1

BCL-XL = BCL-XL (Homo sapiens, UniProt Q07817); test: BCL-XL degradation by western blot densitometry in SUP-T1 cells; assay type: cell-based; settings: read-out: DC50 (concentration that degraded 50% of BCL-XL protein), 24 hrs of DT2216, western blot densitometry
Sequence of BCL-XL (Q07817 whole entry): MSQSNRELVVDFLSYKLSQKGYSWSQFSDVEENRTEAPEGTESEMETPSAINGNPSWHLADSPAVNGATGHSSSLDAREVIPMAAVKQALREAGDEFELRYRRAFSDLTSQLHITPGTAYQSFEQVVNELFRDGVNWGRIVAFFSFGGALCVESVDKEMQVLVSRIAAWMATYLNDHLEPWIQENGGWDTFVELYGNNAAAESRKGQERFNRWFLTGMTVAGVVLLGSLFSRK

SUP-T1 T-ALL cells = test: Cell cytotoxicity assay; assay type: cell-based, Human
Summary of the method: as §1

DC50 (BCL-XL): 131 nM
Compound: Cc1ncsc1-c1ccc([C@H](C)NC(=O)[C@@H]2C[C@@H](O)CN2C(=O)[C@@H](NC(=O)CCCCCC(=O)N2CCN(CC[C@H](CSc3ccccc3)Nc3ccc(S(=O)(=O)NC(=O)c4ccc(N5CCN(CC6=C(c7ccc(Cl)cc7)CCC(C)(C)C6)CC5)cc4)cc3S(=O)(=O)C(F)(F)F)CC2)C(C)(C)C)cc1 [DT2216]
Induction of BCL-2 or MCL-1 expression by DT2216 (BCL-2 or MCL-1; any of the 13 T-ALL cell lines): not induced
Change in BCL-2 or MCL-1 protein levels after exposure to DT2216 (BCL-2 or MCL-1; resistant SUP-T1 cells): no change
IC50 [1]: < 800 nM
DT2216 level achieved within a T-ALL xenografted tumor in vivo [2]: 800 nM
IC50 (PEER T-ALL cells): 305 nM
IC50 (SUP-T1 T-ALL cells; 48 hrs): 1490 nM
IC50 (SUP-T1 T-ALL cells; Homo sapiens, SUP-T1, 48 h): > 800 nM
